Results on 11 compounds are retold here after ChEMBL document CHEMBL5120856, “New salicylic acid derivatives, double inhibitors of glycolate oxidase and lactate dehydrogenase, as effective agents decreasing oxalate production” (Eur J Med Chem, 2022).

By inhibition is commonly meant the share of the control response that was lost under treatment. One may read the IC50 as the concentration needed to halve the response being measured. As a reminder, the EC50 is the concentration needed to bring the measured effect to its halfway point.

One data set has as its system HEK293. Kind of data set: Cytotoxicity against HEK293 cells assessed as reduction in cell viability upto 50 uM measured after 48 hrs by MTT assay. The format is toxicity, cell-based. Conditions: human, hek293, 48 h. A general note: Formazan colour is commonly taken as a measure of viable cells.
Data set [1] concerns the target T1, 2-Hydroxyacid oxidase 1 (Homo sapiens) (UniProt Q9UJM8).
T1 sequence (whole entry): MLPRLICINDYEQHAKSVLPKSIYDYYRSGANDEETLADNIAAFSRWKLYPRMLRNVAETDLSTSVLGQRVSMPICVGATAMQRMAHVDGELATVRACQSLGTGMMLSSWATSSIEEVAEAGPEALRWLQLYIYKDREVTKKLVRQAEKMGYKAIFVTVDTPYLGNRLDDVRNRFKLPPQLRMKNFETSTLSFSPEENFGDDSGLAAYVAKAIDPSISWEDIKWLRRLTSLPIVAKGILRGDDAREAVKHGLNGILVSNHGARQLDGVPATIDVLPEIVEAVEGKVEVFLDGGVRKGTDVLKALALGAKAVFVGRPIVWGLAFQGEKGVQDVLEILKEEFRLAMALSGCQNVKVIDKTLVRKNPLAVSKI
Nature of the data set: Inhibition of N-terminal His-tagged human recombinant glycolate oxidase expressed in Escherichia coli BL21 (DE3) cells using glycolate as substrate at 20 uM preincubated for 5 mins followed by substrate addition and measured after 1 min in the presence of DCHBS by horseradish peroxidase coupled colorimetric method relative to control. The conditions noted are these: time 6.0 min.

Data set [2] concerns the target T2, 2-Hydroxyacid oxidase 1 (Mus musculus) (UniProt Q9WU19).
T2 sequence (whole entry): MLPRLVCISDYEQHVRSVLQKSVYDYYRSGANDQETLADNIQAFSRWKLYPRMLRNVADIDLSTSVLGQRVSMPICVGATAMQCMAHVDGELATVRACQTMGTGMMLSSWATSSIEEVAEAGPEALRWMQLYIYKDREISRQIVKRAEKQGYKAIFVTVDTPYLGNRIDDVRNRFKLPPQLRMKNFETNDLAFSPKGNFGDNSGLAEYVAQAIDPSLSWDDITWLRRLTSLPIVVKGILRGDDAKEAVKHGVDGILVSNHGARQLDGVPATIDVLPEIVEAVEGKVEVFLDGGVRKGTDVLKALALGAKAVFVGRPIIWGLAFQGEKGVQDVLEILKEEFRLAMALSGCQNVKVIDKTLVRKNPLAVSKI
Kind of data set: Inhibition of N-terminal His-tagged mouse recombinant glycolate oxidase expressed in Escherichia coli BL21 (DE3) cells using glycolate as substrate at 20 uM preincubated for 5 mins followed by substrate addition and measured after 1 min in the presence of DCHBS by horseradish peroxidase coupled colorimetric method relative to control. The conditions noted are these: time 6.0 min.

The target of data set [3] is T3, L-lactate dehydrogenase A chain (Homo sapiens, UniProt P00338). Kind of data set: Inhibition of human recombinant LDHA using pyruvate as substrate preincubated for 10 mins followed by substrate addition and measured every 60 sec for 10 mins in the presence of NADH by fluorescence assay.
Data set [4] deals with L-lactate dehydrogenase B chain (Homo sapiens, UniProt P07195). Kind of data set: Inhibition of human recombinant LDHB using pyruvate as substrate preincubated for 10 mins followed by substrate addition and measured every 60 sec for 10 mins in the presence of NADH by fluorescence assay.
The subject of data set [5] is Hepatocyte. Kind of data set: Inhibition of GO/LDHA in hyperoxaluric-primary hepatocyte isolated from Agxt1 knockdown PH1 C57BL/6 mouse assessed as relative oxalate output at 10 uM measured at 24 hrs in the presence of glycolate relative to control. The format is cell-based. Summed up: (§1)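 Agxt1-/- mouse primary hepatocytes cultured with 5 mM glycolate, inhibitor at 10 μM; extracellular oxalate measured by colorimetric kit 24 and 48 h after inhibitor addition; relative oxalate = oxalate with inhibitor over oxalate without inhibitor; negative values mean below detection limit; mean of three/four replicates ± SD.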

The subject of data set [6] is Hepatocyte. Kind of data set: Inhibition of GO/LDHA in hyperoxaluric-primary hepatocyte isolated from Agxt1 knockdown PH1 C57BL/6 mouse assessed as relative oxalate output at 10 uM measured at 48 hrs in the presence of glycolate relative to control. In kind it is cell-based. Summed up:
as §1

The subject of data set [7] is Hepatocyte. Kind of data set: Cytotoxicity against hyperoxaluric-primary hepatocyte isolated from Hoga1-knockdown PH3 C57BL/6 mouse assessed as cell death at 10 uM by MTS assay. In kind it is toxicity, cell-based. Conditions: hepatocytes, Hoga1-knockdown PH3, 10 µM. The method, boiled down: (§2)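 Primary hepatocytes from Agxt1-/- (PH1, 5 mM glycolate), Grhpr-/- (PH2, 10 mM glycolate) or Hoga1-/- (PH3, 10 mM hydroxyproline) mice, incubated with inhibitor at 10 μM; viability followed through the oxalate assay by MTS tetrazolium method.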

Data set [8] deals with Hepatocyte. Kind of data set: Cytotoxicity against hyperoxaluric-primary hepatocyte isolated from Grhpr-knockdown PH2 C57BL/6 mouse assessed as cell death at 10 uM by MTS assay. In kind it is toxicity, cell-based. The conditions noted are these: hepatocytes, Grhpr-knockdown PH2 (primary hyperoxaluria type 2). Summed up: as §2
Data set [9] has as its system Hepatocyte. Kind of data set: Cytotoxicity against hyperoxaluric-primary hepatocyte isolated from Agxt1-knockdown PH1 C57BL/6 mouse assessed as cell death at 10 uM by MTS assay. In kind it is toxicity, cell-based. The conditions noted are these: hepatocytes, Agxt1-knockdown PH1, 10 µM. The method, boiled down: as §2
The target in data set [10] is T3, L-lactate dehydrogenase A chain. Nature of the data set: Inhibition of human recombinant LDHA using pyruvate as substrate at 10 uM preincubated for 10 mins followed by substrate addition and measured every 60 sec for 10 mins in the presence of NADH by fluorescence assay relative to control. Conditions: time 20.0 min. Summed up: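 Recombinant human LDHA or LDHB (0.015 U/mL) with NADH 150 μM and inhibitor 10 μM in 50 mM phosphate pH 7, 10 min rt baseline read; pyruvate 1 mM added, NADH fluorescence (ex 340/em 460 nm) read every 60 s for 10 min; baseline-corrected slope versus 100% activity control; four replicates.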

The target in data set [11] is T4, 2-Hydroxyacid oxidase 1 (Homo sapiens, UniProt Q9UJM8).
T4 sequence (Q9UJM8 whole entry): T1 sequence (whole entry)
Nature of the data set: Inhibition of N-terminal His-tagged human recombinant glycolate oxidase expressed in Escherichia coli BL21 (DE3) cells using glycolate as substrate preincubated for 10 mins followed by substrate addition and measured after 10 mins by Amplex red and horseradish peroxidase based fluorescence assay.

In data set [12] the target is T5, 2-Hydroxyacid oxidase 1 (Mus musculus, UniProt Q9WU19).
T5 sequence (Q9WU19 whole entry): T2 sequence (whole entry)
Kind of data set: Inhibition of N-terminal His-tagged mouse recombinant glycolate oxidase expressed in Escherichia coli BL21 (DE3) cells using glycolate as substrate preincubated for 10 mins followed by substrate addition and measured after 10 mins by Amplex red and horseradish peroxidase based fluorescence assay.

Data set [13] relates to Hepatocyte. Nature of the data set: Inhibition of GO/LDHA in hyperoxaluric-primary hepatocyte isolated from Grhpr-knockdown PH2 C57BL/6 mouse assessed as relative oxalate output at 10 uM measured at 24 hrs in the presence of glycolate relative to control. In kind it is cell-based. The method, boiled down:
(§3)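 Grhpr-/- mouse primary hepatocytes cultured with 10 mM glycolate, inhibitor at 10 μM; extracellular oxalate determined colorimetrically at 24 and 48 h post-treatment, expressed relative to untreated medium (RO); negative RO means below detection limit; three/four replicates, mean ± SD.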

Data set [14] deals with Hepatocyte. Kind of data set: Inhibition of GO/LDHA in hyperoxaluric-primary hepatocyte isolated from Grhpr-knockdown PH2 C57BL/6 mouse assessed as relative oxalate output at 10 uM measured at 48 hrs in the presence of glycolate relative to control. The format is cell-based. Summed up:
as §3

For data set [15], the system named is Hepatocyte. Nature of the data set: Inhibition of GO/LDHA in hyperoxaluric-primary hepatocyte isolated from Hoga1-knockdown PH3 C57BL/6 mouse assessed as relative oxalate output at 10 uM measured at 24 hrs in the presence of hydroxyproline relative to control. The format is cell-based. The method, boiled down: (§4)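 Hoga1-/- mouse primary hepatocytes challenged with 10 mM hydroxyproline, inhibitor 10 μM; extracellular oxalate measured by colorimetric kit 24 and 48 h after dosing, given as ratio to oxalate without inhibitor; negative values are below detection limit; mean of three/four replicates ± SD.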

Data set [16] deals with Hepatocyte. Kind of data set: Inhibition of GO/LDHA in hyperoxaluric-primary hepatocyte isolated from Hoga1-knockdown PH3 C57BL/6 mouse assessed as relative oxalate output at 10 uM measured at 48 hrs in the presence of hydroxyproline relative to control. In kind it is cell-based. The method, boiled down:
as §4

The test system of data set [17] is Hepatocyte. Kind of data set: Inhibition of GO/LDHA in hyperoxaluric-primary hepatocyte isolated from Agxt1 knockdown PH1 C57BL/6 mouse assessed as reduction in extracellular oxalate concentration at 10 uM measured at 48 hrs in the presence of glycolate relative to control. More on the design: scale not given: the % may be the effect or the level left. The format is cell-based. Summed up: as §1

The nature of data set [18]: Inhibition of GO/LDHA in hyperoxaluric-primary hepatocyte isolated from Agxt1 knockdown PH1 C57BL/6 mouse measured at 24 hrs in the presence of 5 mM glycolate. The format is cell-based. Summed up:
(§5)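 Agxt1-/- hepatocytes with 5 mM glycolate; eight inhibitor concentrations per replicate; extracellular oxalate measured colorimetrically at 24 or 48 h; EC50 as mean of three/four replicates ± SD.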

Data set [19] can be described thus: Inhibition of GO/LDHA in hyperoxaluric-primary hepatocyte isolated from Agxt1 knockdown PH1 C57BL/6 mouse measured at 48 hrs in the presence of 5 mM glycolate. In kind it is cell-based. The method, boiled down:
as §5

Where only a bound is given, the exact number is not on record here.

Chain of L-lactate dehydrogenase B chain (P07195 whole entry): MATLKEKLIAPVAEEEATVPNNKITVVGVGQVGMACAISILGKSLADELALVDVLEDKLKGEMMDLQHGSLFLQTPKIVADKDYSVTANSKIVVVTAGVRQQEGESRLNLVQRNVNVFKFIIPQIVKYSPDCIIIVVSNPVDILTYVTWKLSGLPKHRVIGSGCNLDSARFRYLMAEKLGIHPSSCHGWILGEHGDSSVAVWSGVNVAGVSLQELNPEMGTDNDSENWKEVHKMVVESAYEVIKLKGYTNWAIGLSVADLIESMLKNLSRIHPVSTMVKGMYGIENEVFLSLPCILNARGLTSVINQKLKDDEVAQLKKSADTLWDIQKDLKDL

In the case of `COc1cccc2c1C(=O)c1c(O)c3c(c(O)c1C2=O)C[C@@](O)(C(=O)CO)C[C@@H]3O[C@H]1C[C@H](N)[C@H](O)[C@H](C)O1` [DOXORUBICIN], the Activity result in the data set on HEK293 is on record as “Non-Toxic”.
Regarding `N.O=C(O)c1cc(-c2ccc(CNCc3ccccc3)o2)ccc1O`, the inhibition in [1] and in data set [2] was less than 50% throughout. In addition, the IC50 in [3] stood at 2500 nM; in [4] it was 3300 nM. In addition, the fold change (FC) in the data set on Hepatocyte [5] worked out at 0.18; in the data set on Hepatocyte [6] it was 0.63. Further, the Activity entry in the data set with Hepatocyte [7], in the data set on Hepatocyte [8] and in the data set with Hepatocyte [9] was “Non-Toxic” throughout.
Regarding `O=C(O)c1cc(-c2ccc(CNCc3ccc(O)cc3)o2)ccc1O`, the inhibition in [1] was less than 50%; in data set [2] it was less than 50%; in [10], 18%.
Consider `COc1ccc(CNCc2ccc(-c3ccc(O)c(C(=O)O)c3)o2)cc1`, for which the values for the inhibition in data set [1], in data set [2] and in data set [10] were less than 50%, less than 50% and 18%, respectively.
`O=C(O)c1cc(-c2ccc(CNCc3ccc([N+](=O)[O-])cc3)o2)ccc1O`: the inhibition in [1] and in [2] was less than 50% throughout. The IC50 in data set [3] turned out to be 8000 nM.
For `CCN(CC)CC.O=C(O)c1cc(-c2ccc(CN(Cc3ccccc3)Cc3ccco3)o2)ccc1O`, the IC50 on 2-Hydroxyacid oxidase 1 [11] came out at 16800 nM; at 2-Hydroxyacid oxidase 1 [12] it was 8000 nM; in data set [3], 2300 nM; in [4] it was 4300 nM. For the same compound, the fold change (FC) in the data set on Hepatocyte [5] was -0.09; with Hepatocyte [6], 0.42; with Hepatocyte [13], 0.31; with Hepatocyte [14], 0.34; in the data set on Hepatocyte [15], 0.22; in the data set on Hepatocyte [16], 0.3. Further, the Activity result in the data set on Hepatocyte [7] is “Non-Toxic”; with Hepatocyte [8], “Non-Toxic”; in the data set with Hepatocyte [9], “Non-Toxic”; with Hepatocyte [17], 60%. Further, the EC50 is 500 nM in [18] and 600 nM in [19].
For the compound `O=C(O)c1cc(-c2ccc(CN3CCCCC3)o2)ccc1O`, the inhibition in data set [1] and in data set [2] was less than 50% each time.
In the case of `N.O=C(O)c1cc(-c2ccc(CNc3ccc([N+](=O)[O-])cc3)o2)ccc1O`, the IC50 is 10300 nM at 2-Hydroxyacid oxidase 1 [11], 5400 nM at 2-Hydroxyacid oxidase 1 [12], 1500 nM in [3] and 5900 nM in data set [4]. The fold change (FC) is 0.04 in the data set on Hepatocyte [5]; 0.5 with Hepatocyte [6]; 0.6 with Hepatocyte [13]; 0.88 in the data set on Hepatocyte [14]; 0.18 in the data set on Hepatocyte [15]; 0.1 with Hepatocyte [16]. Moreover, the Activity entry in the data set with Hepatocyte [7] was “Non-Toxic”; with Hepatocyte [8] it was “Non-Toxic”; in the data set with Hepatocyte [9], “Non-Toxic”; in the data set with Hepatocyte [17], 50%; with HEK293, “Non-Toxic”. In addition, the EC50 in data set [18] was 600 nM; in data set [19], 1600 nM.
In the case of `C#CCN(Cc1ccc(-c2ccc(O)c(C(=O)O)c2)o1)Cc1ccc(-c2ccc(O)c(C(=O)O)c2)o1.N.N`, the IC50 is 2000 nM at 2-Hydroxyacid oxidase 1 [11], 800 nM on 2-Hydroxyacid oxidase 1 [12], 1600 nM in data set [3] and 2300 nM in [4]. The fold change (FC) was 0.44 in the data set on Hepatocyte [5]; 0.2 with Hepatocyte [13]; 0.25 in the data set with Hepatocyte [14]; 0.21 in the data set with Hepatocyte [15]; 0.52 with Hepatocyte [16]. In addition, the Activity entry with Hepatocyte [7], in the data set with Hepatocyte [8], in the data set with Hepatocyte [9] and with HEK293 was “Non-Toxic” each time.
As to `CC(C)(C)C(O)/C=C/c1ccc2c(c1)OCO2` (stereo unspecified) [STIRIPENTOL], the fold change (FC) in the data set with Hepatocyte [13] stood at 0.27; in the data set with Hepatocyte [14], 0.33; with Hepatocyte [15], 0.7; in the data set on Hepatocyte [16], 0.49. The Activity entry in the data set on Hepatocyte [7], in the data set on Hepatocyte [8] and with Hepatocyte [9] was “Non-Toxic” each time.
Regarding `O=C(O)c1cc(-c2ccc(CNCc3cccnc3)o2)ccc1O`, the inhibition in [1] and in [2] was less than 50% in each case.
